{"source": "ChEMBL document CHEMBL1121744", "about": "“Synthesis and antihypertensive activity of a series of 8-substituted 1-oxa-3,8-diazaspiro[4.5]decan-2-ones” (J Med Chem, 1981)", "key": {"Rattus norvegicus [1]": {"test_system": "Rattus norvegicus", "experiment": "The antihypertensive activity as percentage fall in systolic blood pressure in spontaneously hypertensive rats after a period of 4 hr for a dose of 75 mg/kg po; NS=Not significant", "format": "functional, organism-based", "design": "dose 75 mg/kg", "conditions": "Artery", "how_it_was_run": "(§1)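 Male Okamoto-Aoki SHR, trained, in groups of four matched for systolic pressure, with a concurrent vehicle control group. Oral dosing on two consecutive mornings, in water as solution or suspension at 0.1 mL/10 g. On day 2 rats were restrained at 30.0 ± 1.0 °C. Tail-cuff systolic pressure, four traces per rat, read at each hour. Per cent fall versus control; 1-tail t test, p ≤ 0.05.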"}, "Rattus norvegicus [2]": {"test_system": "Rattus norvegicus", "experiment": "The antihypertensive activity as percentage fall in systolic blood pressure in spontaneously hypertensive rats after a period of 3 hr for a dose of 75 mg/kg po; NS=Not significant", "format": "functional, organism-based", "design": "dose 75 mg/kg", "conditions": "Artery", "how_it_was_run": "as §1"}, "[3]": {"experiment": "(§2) Distribution coefficient between 1-Octanol and phosphate buffer at pH7.4", "format": "physicochemical", "conditions": "1-octanol/phosphate buffer, pH 7.4", "how_it_was_run": "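Octanol/buffer distribution measured at pH 7.4 in phosphate with sodium chloride. Either HPLC (0.004 M) or shake flask.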"}, "Rattus norvegicus [4]": {"test_system": "Rattus norvegicus", "experiment": "The antihypertensive activity as percentage fall in systolic blood pressure in spontaneously hypertensive rats after a period of 1 hr for a dose of 50 mg/kg po"}, "Rattus norvegicus [5]": {"test_system": "Rattus norvegicus", "experiment": "The antihypertensive activity as percentage fall in systolic blood pressure in spontaneously hypertensive rats after a period of 2 hr for a dose of 75 mg/kg po; NS=Not significant", "format": "functional, organism-based", "design": "dose 75 mg/kg", "conditions": "Artery", "how_it_was_run": "as §1"}, "Rattus norvegicus [6]": {"test_system": "Rattus norvegicus", "experiment": "The antihypertensive activity as percentage fall in systolic blood pressure in spontaneously hypertensive rats after a period of 1 hr for a dose of 100 mg/kg po", "format": "functional, Artery", "how_it_was_run": "(§3)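 Male Okamoto-Aoki SHR, trained, in groups of four matched for mean systolic pressure; one group per run received water vehicle. Oral dosing in water (0.1 mL per 10 g) on two consecutive mornings. After the day-2 dose, rats were restrained at 30.0 ± 1.0 °C. Systolic pressure was read by tail cuff (inflated to 300 mmHg, first pulse) at 1–4 h. % fall is versus the untreated control group, by 1-tail t test (p ≤ 0.05).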"}, "Rattus norvegicus [7]": {"test_system": "Rattus norvegicus", "experiment": "The antihypertensive activity as percentage fall in systolic blood pressure in spontaneously hypertensive rats after a period of 4 hr for a dose of 100 mg/kg po", "format": "functional, Artery", "how_it_was_run": "as §3"}, "Rattus norvegicus [8]": {"test_system": "Rattus norvegicus", "experiment": "Percentage fall in systolic blood pressure in spontaneously hypertensive rats after 2 hr following 50 mg/kg p.o.", "format": "functional, Artery", "conditions": "route oral", "how_it_was_run": "as §3"}, "[9]": {"experiment": "as §2", "format": "physicochemical", "conditions": "1-octanol/phosphate buffer, pH 7.4", "remark": "listed apart in the source"}, "Rattus norvegicus [10]": {"test_system": "Rattus norvegicus", "experiment": "Antihypertensive activity as percentage fall in systolic blood pressure in spontaneously hypertensive rats after a period of 1 hr for a dose of 50 mg/kg", "format": "functional, Artery", "how_it_was_run": "as §3"}, "Rattus norvegicus [11]": {"test_system": "Rattus norvegicus", "experiment": "The antihypertensive activity as percentage fall in systolic blood pressure in spontaneously hypertensive rats after a period of 3 hr for a dose of 100 mg/kg po", "format": "functional, Artery", "how_it_was_run": "as §3"}, "Rattus norvegicus [12]": {"test_system": "Rattus norvegicus", "experiment": "Percentage fall in systolic blood pressure in spontaneously hypertensive rats after 3 h following 50 mg/kg p.o.", "format": "functional, Artery", "conditions": "route oral", "how_it_was_run": "as §3"}, "Rattus norvegicus [13]": {"test_system": "Rattus norvegicus", "experiment": "Antihypertensive activity as percentage fall in systolic blood pressure in spontaneously hypertensive rats after a period of 4 hr for a dose of 50 mg/kg", "format": "functional, organism-based", "design": "dose 50 mg/kg", "conditions": "Artery", "how_it_was_run": "as §3"}, "Rattus norvegicus [14]": {"test_system": "Rattus norvegicus", "experiment": "The antihypertensive activity as percentage fall in systolic blood pressure in spontaneously hypertensive rats after a period of 2 hr for a dose of 100 mg/kg po", "format": "functional, Artery", "how_it_was_run": "as §3"}, "Canis familiaris [15]": {"test_system": "Canis familiaris", "experiment": "Percent inhibition of the pressor responses to 0.75 ug/kg iv norepinephrine in pentobarbital-anesthetized dogs for a dose of 1 mg/kg", "format": "functional", "conditions": "Canis lupus familiaris", "how_it_was_run": "(§4)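 Pentobarbital-anesthetized dogs (35 mg/kg iv) with femoral arterial pressure recording. Epinephrine (1 μg/kg), norepinephrine (0.75 μg/kg) and phenylephrine (7.5 μg/kg) iv challenges were given about every 10 min before and after rising iv test doses, which were spaced 90 min apart. Value is % inhibition of the pressor response.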"}, "Canis familiaris [16]": {"test_system": "Canis familiaris", "experiment": "Percent inhibition of the pressor responses to 1 ug/kg iv Epinephrine in pentobarbital-anesthetized dogs for a dose of 0.1 mg/kg", "format": "functional", "conditions": "Canis lupus familiaris", "how_it_was_run": "as §4"}, "Canis familiaris [17]": {"test_system": "Canis familiaris", "experiment": "Change in mean arterial pressure in anesthetized dogs for a dose of 0.1 mg/kg", "format": "functional, Canis lupus familiaris, Artery", "how_it_was_run": "(§5)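 Dogs anesthetized with sodium pentobarbital (35 mg/kg iv), femoral artery cannulated for pressure, ECG-triggered heart rate, femoral vein for dosing. Rising iv doses were given 90 min apart, and each dose is the full dose, not cumulative. Value is the maximal mean arterial pressure change 10–15 min after each dose, two dogs per compound, ±3 mmHg. Saline served as control.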"}, "Canis familiaris [18]": {"test_system": "Canis familiaris", "experiment": "Change in mean arterial pressure in anesthetized dogs for a dose of 10 mg/kg", "format": "functional, Canis lupus familiaris, Artery", "how_it_was_run": "as §5"}, "Canis familiaris [19]": {"test_system": "Canis familiaris", "experiment": "Percent inhibition of the pressor responses to 7.5 ug/kg iv phenylephrine in pentobarbital-anesthetized dogs for a dose of 1 mg/kg", "format": "functional", "conditions": "Canis lupus familiaris", "how_it_was_run": "as §4"}, "Canis familiaris [20]": {"test_system": "Canis familiaris", "experiment": "Percent inhibition of the pressor responses to 1 ug/kg iv Epinephrine in pentobarbital-anesthetized dogs for a dose of 1 mg/kg", "format": "functional", "conditions": "Canis lupus familiaris", "how_it_was_run": "as §4"}, "Canis familiaris [21]": {"test_system": "Canis familiaris", "experiment": "Percent inhibition of the pressor responses to 7.5 ug/kg iv phenylephrine in pentobarbital-anesthetized dogs for a dose of 0.1 mg/kg", "format": "functional", "conditions": "Canis lupus familiaris", "how_it_was_run": "as §4"}, "Canis familiaris [22]": {"test_system": "Canis familiaris", "experiment": "Percent inhibition of the pressor responses to 0.75 ug/kg iv norepinephrine in pentobarbital-anesthetized dogs for a dose of 0.1 mg/kg", "format": "functional", "conditions": "Canis lupus familiaris", "how_it_was_run": "as §4"}, "Canis familiaris [23]": {"test_system": "Canis familiaris", "experiment": "Change in mean arterial pressure in anesthetized dogs for a dose of 1 mg/kg", "format": "functional, Canis lupus familiaris, Artery", "how_it_was_run": "as §5"}, "Canis familiaris [24]": {"test_system": "Canis familiaris", "experiment": "Percent inhibition of the pressor responses to 7.5 ug/kg iv phenylephrine in pentobarbital-anesthetized dogs for a dose of 10 mg/kg", "format": "functional", "conditions": "Canis lupus familiaris", "how_it_was_run": "as §4"}, "Canis familiaris [25]": {"test_system": "Canis familiaris", "experiment": "Percent inhibition of the pressor responses to 1 ug/kg iv Epinephrine in pentobarbital-anesthetized dogs for a dose of 10 mg/kg", "format": "functional", "conditions": "Canis lupus familiaris", "how_it_was_run": "as §4"}}, "note": "Values joined by “and” are separate entries in the source; they are usually repeats but may differ in a detail not shown here. Equal entries are not always repeated. Active and inactive are the calls of the source. The calls are words filed in the database; no cut-off is given here.", "data": [{"smiles": "O=C1NC(Cc2ccccc2)C2(CCN(CCc3c[nH]c4ccccc34)CC2)O1", "note": "(centres undefined)", "values": [{"measurement": "Decrease in blood pressure", "setting": "Rattus norvegicus [1]", "value": "inactive"}, {"measurement": "Decrease in blood pressure", "setting": "Rattus norvegicus [2]", "value": "inactive"}, {"measurement": "logD", "setting": "[3]", "value": 2.68}, {"measurement": "Decrease in blood pressure", "setting": "Rattus norvegicus [4]", "value": 13, "unit": "%"}, {"measurement": "Decrease in blood pressure", "setting": "Rattus norvegicus [5]", "value": "inactive"}]}, {"smiles": "O=C1NCC2(CCN(CC(O)C3COc4ccccc4O3)CC2)O1", "note": "(centres undefined)", "values": [{"measurement": "Decrease in blood pressure", "setting": "Rattus norvegicus [6]", "value": 24, "unit": "%"}, {"measurement": "Decrease in blood pressure", "setting": "Rattus norvegicus [7]", "value": 16, "unit": "%"}, {"measurement": "Decrease in blood pressure", "setting": "Rattus norvegicus [8]", "value": 12, "unit": "%"}, {"measurement": "logD", "setting": "[9]", "value": 0.98}, {"measurement": "Decrease in blood pressure", "setting": "Rattus norvegicus [10]", "value": 28, "unit": "%"}, {"measurement": "Decrease in blood pressure", "setting": "Rattus norvegicus [11]", "value": 11, "unit": "%"}, {"measurement": "Decrease in blood pressure", "setting": "Rattus norvegicus [12]", "value": 21, "unit": "%"}, {"measurement": "Decrease in blood pressure", "setting": "Rattus norvegicus [13]", "value": "Not significant"}, {"measurement": "Decrease in blood pressure", "setting": "Rattus norvegicus [14]", "value": 14, "unit": "%"}]}, {"smiles": "O=C(NC1CCN(CCc2c[nH]c3ccccc23)CC1)c1ccccc1", "note": "[INDORAMIN]", "values": [{"measurement": "inhibition in vivo at 1 mg/kg", "setting": "Canis familiaris [15]", "value": 23, "unit": "%"}, {"measurement": "inhibition in vivo at 0.1 mg/kg", "setting": "Canis familiaris [16]", "value": 74, "unit": "%"}, {"measurement": "MAP", "setting": "Canis familiaris [17]", "value": -5, "unit": "mmHg"}, {"measurement": "MAP", "setting": "Canis familiaris [18]", "value": -38, "unit": "mmHg"}, {"measurement": "inhibition in vivo at 1 mg/kg", "setting": "Canis familiaris [19]", "value": 83, "unit": "%"}, {"measurement": "inhibition in vivo at 1 mg/kg", "setting": "Canis familiaris [20]", "value": 92, "unit": "%"}, {"measurement": "Decrease in blood pressure", "setting": "Rattus norvegicus [8]; 50 mg/kg", "value": "20% and 11%"}, {"measurement": "inhibition in vivo at 0.1 mg/kg", "setting": "Canis familiaris [21]", "value": 65, "unit": "%"}, {"measurement": "logD", "setting": "[9]", "value": 2.13}, {"measurement": "inhibition in vivo at 0.1 mg/kg", "setting": "Canis familiaris [22]", "value": 21, "unit": "%"}, {"measurement": "Decrease in blood pressure", "setting": "Rattus norvegicus [10]", "value": 33, "unit": "%"}, {"measurement": "MAP", "setting": "Canis familiaris [23]", "value": -28, "unit": "mmHg"}, {"measurement": "inhibition in vivo at 10 mg/kg", "setting": "Canis familiaris [24]", "value": 93, "unit": "%"}, {"measurement": "inhibition in vivo at 10 mg/kg", "setting": "Canis familiaris [25]", "value": "> 100", "unit": "%"}, {"measurement": "Decrease in blood pressure", "setting": "Rattus norvegicus [12]", "value": 13, "unit": "%"}]}]}
